Test results from ChEMBL document CHEMBL1152398, “Labdane diterpenoid glycosides from Alpinia densespicata and their nitric oxide inhibitory activities in macrophages” (J Nat Prod, 2009).
Active and inactive are the calls of the source. No cut-off for these calls is given here.

How the values were obtained:
RAW264.7 = test: Antiinflammatory activity in mouse RAW264.7 cells assessed as inhibition of LPS-induced nitric oxide production after 24 hrs by Griess reagent assay; type: functional, cell-based; conditions: RAW264.7, 24 h
Method in brief: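 RAW264.7 murine macrophages grown in DMEM with 10% heat-inactivated FBS at 37 °C, 5% CO2. After 24 h, medium renewed; compounds added at 0, 1, 5, 10 or 20 µg/mL with LPS 1 µg/mL, then 24 h incubation. Supernatant nitrite measured with Griess reagent, absorbance 540 nm. Results given as percent of untreated control. Mean ± SD of three experiments, each in triplicate.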

HeLa = test: Cytotoxicity against human HeLa cells at 20 uM by modified MTT assay; type: functional, cell-based
KB = test: Cytotoxicity against human KB cells at 20 uM by modified MTT assay; type: functional, cell-based
Daoy = test: Cytotoxicity against human DaOY cells at 20 uM by modified MTT assay; type: functional, cell-based
WiDr = test: Cytotoxicity against human WiDr cells at 20 uM by modified MTT assay; type: functional, cell-based
[1] = tested on: Radical scavenging activity; test: Antioxidant activity assessed as DPPH radical scavenging activity after 30 mins by ELISA; type: functional
Method in brief: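 Sample (200-3.125 µg/mL) or quercetin (25-3.125 µg/mL), 120 µL, mixed with 30 µL of 0.75 mM DPPH in methanol. Shaken in the dark at room temperature for 30 min, then absorbance read at 517 nm. Methanol in place of sample served as negative control. ED50 is the concentration giving 50% reduction of DPPH radicals.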

[2] = Cytotoxicity against mouse RAW264.7 cells assessed as cell viability by modified MTT assay; type: cell-based; design: concentration or dose not given beside the values; conditions: read-out: Activity
Method in brief: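 RAW264.7 cells after the same LPS (1 µg/mL) and compound (0-20 µg/mL) 24 h exposure used for NO measurement. MTT (5 mg/mL stock in PBS, 10 µL per 100 µL culture) added for 4 h at 37 °C. Formazan dissolved in DMSO and read at 550 nm. Untreated cells taken as 100% viability.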

| SMILES | IC50 (RAW264.7) | Activity (HeLa) | Activity (KB) | Activity (Daoy) | Activity (WiDr) | ED50 [1] | viability [2] |
| --- | --- | --- | --- | --- | --- | --- | --- |
| C[C@@H]1O[C@@H](O[C@H]2[C@H](O[C@H]3CC[C@]4(C)C5=C(CC[C@H]4C3(C)C)CO[C@H](C3=CCOC3=O)C5)O[C@H](CO)[C@@H](O)[C@@H]2O)[C@H](O)[C@H](O)[C@H]1O [ALPINDENOSIDE A] | 34.2 µM | inactive | inactive | inactive | inactive | > 200 µg/mL | > 80% |
| C[C@@H]1O[C@@H](O[C@H]2[C@H](O[C@H]3CC[C@]4(C)C5=C(CC[C@H]4C3(C)C)CO[C@@H](C3=CCOC3=O)C5)O[C@H](CO)[C@@H](O)[C@@H]2O)[C@H](O)[C@H](O)[C@H]1O [ALPINDENOSIDE B] | 49.3 µM | inactive | inactive | inactive | inactive | > 200 µg/mL | > 80% |
| C[C@@H]1O[C@@H](O[C@H]2[C@H](O[C@H]3CC[C@]4(C)[C@@H]5C[C@H](C6=CCOC6=O)OC(O)[C@@H]5CC[C@H]4C3(C)C)O[C@H](CO)[C@@H](O)[C@@H]2O)[C@H](O)[C@H](O)[C@H]1O (stereo partly specified) [ALPINDENOSIDE C] | 38 µM | inactive | inactive | inactive | inactive | > 200 µg/mL | > 80% |
| CC1(C)[C@@H](O)CC[C@]2(C)C3=C(CC[C@@H]12)CO[C@@H](C1=CCOC1=O)C3 [AULACOCARPINOLIDE] | 44.6 µM | inactive | inactive | inactive | inactive |  | > 80% |
| C=C(C)[C@H]1C[C@@H]2[C@@H](CC[C@H]3C(C)(C)[C@@H](O[C@@H]4O[C@H](CO)[C@@H](O)[C@H](O)[C@H]4O[C@@H]4O[C@@H](C)[C@H](O)[C@@H](O)[C@H]4O)CC[C@]23C)[C@H]1O [NORALPINDENOSIDE B] | 44.3 µM | inactive | inactive | inactive | inactive | > 200 µg/mL | > 80% |
| C[C@@H]1O[C@@H](O[C@H]2C(Oc3c(-c4ccc(O)cc4)oc4cc(O)cc(O)c4c3=O)O[C@@H](C)[C@H](O)[C@H]2O)[C@H](O)[C@H](O)[C@H]1O (stereo partly specified) | 40.1 µM | inactive | inactive | inactive | inactive |  | > 80% |
| C[C@@H]1O[C@@H](O[C@H]2[C@H](Oc3c(-c4ccc(O)c(O)c4)oc4cc(O)cc(O)c4c3=O)O[C@@H](C)[C@H](O)[C@H]2O)[C@H](O)[C@H](O)[C@H]1O | 32.9 µM | inactive | inactive | inactive | inactive | 16.6 µM | > 80% |
| CC(=O)OC[C@H]1O[C@@H](O[C@H]2CC[C@]3(C)[C@H]4C[C@H](C5=CCOC5=O)OC(O)[C@@H]4CC[C@H]3C2(C)C)[C@H](O[C@@H]2O[C@@H](C)[C@H](O)[C@@H](O)[C@H]2O)[C@@H](O)[C@@H]1O (stereo partly specified) [ALPINDENOSIDE D] | 30 µM | inactive | inactive | inactive | inactive | > 200 µg/mL | > 80% |
| CC1(C)[C@@H](O)CC[C@]2(C)C3=C(CC[C@@H]12)CO[C@H](C1=CCOC1=O)C3 | 12.2 µM | inactive | inactive | inactive | inactive |  | > 80% |
| C=C(CO)[C@H]1C[C@@H]2[C@@H](CC[C@H]3C(C)(C)[C@@H](O[C@@H]4O[C@H](CO)[C@@H](O)[C@H](O)[C@H]4O[C@@H]4O[C@@H](C)[C@H](O)[C@@H](O)[C@H]4O)CC[C@]23C)[C@H]1O [NORALPINDENOSIDE A] | 31.8 µM | inactive | inactive | inactive | inactive | > 200 µg/mL | > 80% |
| O=c1c(O)c(-c2ccc(O)c(O)c2)oc2cc(O)cc(O)c12 [QUERCETIN] | 9.6 µM |  |  |  |  | 18 µM |  |
| O=c1c(O)c(-c2ccc(O)cc2O)oc2cc(O[C@@H]3O[C@H](CO)[C@@H](O)[C@H](O)[C@H]3O)cc(O)c12 | 39.1 µM | inactive | inactive | inactive | inactive | 22.2 µM | > 80% |
